What was measured:
[1] = test system: HEp-2; assay: Antiproliferative activity against human Hep2 cells after 48 hrs by sulforhodamine B assay; assay type: functional, cell-based; details: HEp-2, 48 h
[2] = test system: MCF7; assay: Antiproliferative activity against human MCF7 cells after 48 hrs by sulforhodamine B assay; assay type: functional, cell-based; details: MCF7, 48 h
[3] = test system: PC-3; assay: Cell cycle arrest in human PC3 cells assessed as accumulation at subG1 phase at 1 uM after 24 hrs by propidium iodide staining-based FACS flow cytometric analysis (reference value: 13.1%); assay type: functional
Method in brief: (§1)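 PC-3 cells (1×10^6/well) exposed 24 h to test agent at 1, 5 or 10 μM. Cells washed twice in ice-cold PBS, fixed in 70% ethanol for 30 min, then treated with RNase A (0.1 mg/mL, 37 °C, 30 min). Propidium iodide staining 30 min on ice in the dark. DNA content read by flow cytometry with 488 nm excitation and doublet discrimination, 10,000 events.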

[4] = test system: PC-3; assay: Cell cycle arrest in human PC3 cells assessed as accumulation at M phase at 5 uM after 24 hrs by propidium iodide staining-based FACS flow cytometric analysis (reference value: 3%); assay type: functional; method in brief: as §1
[5] = test system: PC-3; assay: Cell cycle arrest in human PC3 cells assessed as accumulation at subG1 phase at 10 uM after 24 hrs by propidium iodide staining-based FACS flow cytometric analysis (reference value: 13.1%); assay type: functional; method in brief: as §1
[6] = test system: PC-3; assay: Cell cycle arrest in human PC3 cells assessed as accumulation at M phase at 1 uM after 24 hrs by propidium iodide staining-based FACS flow cytometric analysis (reference value: 3%); assay type: functional; method in brief: as §1
[7] = test system: PC-3; assay: Cell cycle arrest in human PC3 cells assessed as accumulation at M phase at 10 uM after 24 hrs by propidium iodide staining-based FACS flow cytometric analysis (reference value: 3%); assay type: functional; method in brief: as §1
[8] = test system: PC-3; assay: Cell cycle arrest in human PC3 cells assessed as accumulation at S phase at 1 uM after 24 hrs by propidium iodide staining-based FACS flow cytometric analysis (reference value: 8.5%); assay type: functional; method in brief: as §1
[9] = test system: A549; assay: Antiproliferative activity against human A549 cells after 48 hrs by sulforhodamine B assay; assay type: functional, cell-based; details: A549, 48 h
[10] = test system: PC-3; assay: Antiproliferative activity against human PC3 cells after 48 hrs by sulforhodamine B assay; assay type: functional, cell-based; details: PC-3, 48 h
[11] = test system: PC-3; assay: Cell cycle arrest in human PC3 cells assessed as accumulation at S phase at 10 uM after 24 hrs by propidium iodide staining-based FACS flow cytometric analysis (reference value: 8.5%); assay type: functional; method in brief: as §1
[12] = test system: PC-3; assay: Cell cycle arrest in human PC3 cells assessed as accumulation at S phase at 5 uM after 24 hrs by propidium iodide staining-based FACS flow cytometric analysis (reference value: 8.5%); assay type: functional; method in brief: as §1
[13] = test system: PC-3; assay: Cell cycle arrest in human PC3 cells assessed as accumulation at G0/G1 phase at 10 uM after 24 hrs by propidium iodide staining-based FACS flow cytometric analysis (reference value: 68.2%); assay type: functional; method in brief: as §1
[14] = test system: PC-3; assay: Cell cycle arrest in human PC3 cells assessed as accumulation at subG1 phase at 5 uM after 24 hrs by propidium iodide staining-based FACS flow cytometric analysis (reference value: 13.1%); assay type: functional; method in brief: as §1
[15] = test system: HCT-116; assay: Antiproliferative activity against human HCT116 cells after 48 hrs by sulforhodamine B assay; assay type: functional, cell-based; details: HCT-116, 48 h
[16] = test system: PC-3; assay: Cell cycle arrest in human PC3 cells assessed as accumulation at G0/G1 phase at 1 uM after 24 hrs by propidium iodide staining-based FACS flow cytometric analysis (reference value: 68.2%); assay type: functional; method in brief: as §1
[17] = test system: PC-3; assay: Cell cycle arrest in human PC3 cells assessed as accumulation at G0/G1 phase at 5 uM after 24 hrs by propidium iodide staining-based FACS flow cytometric analysis (reference value: 68.2%); assay type: functional; method in brief: as §1
[18] = test system: THP-1; assay: Antiproliferative activity against human THP1 cells after 48 hrs by sulforhodamine B assay; assay type: functional, cell-based; details: THP-1, 48 h
[19] = test system: PC-3; assay: Cell cycle arrest in human PC3 cells assessed as accumulation at subG1 phase after 24 hrs by propidium iodide staining-based FACS flow cytometric analysis; assay type: functional; method in brief: as §1
[20] = molecular target: Transcription factor p65 (Homo sapiens) (UniProt Q04206); assay: Inhibition of NFkappaB p65 in nuclear extract of human PC3 cells assessed as reduction in binding to consensus DNA sequence at 5 uM after 24 hrs relative to control; assay type: cell-based; details: PC-3
Chain of Transcription factor p65 (Homo sapiens) (Q04206 whole entry): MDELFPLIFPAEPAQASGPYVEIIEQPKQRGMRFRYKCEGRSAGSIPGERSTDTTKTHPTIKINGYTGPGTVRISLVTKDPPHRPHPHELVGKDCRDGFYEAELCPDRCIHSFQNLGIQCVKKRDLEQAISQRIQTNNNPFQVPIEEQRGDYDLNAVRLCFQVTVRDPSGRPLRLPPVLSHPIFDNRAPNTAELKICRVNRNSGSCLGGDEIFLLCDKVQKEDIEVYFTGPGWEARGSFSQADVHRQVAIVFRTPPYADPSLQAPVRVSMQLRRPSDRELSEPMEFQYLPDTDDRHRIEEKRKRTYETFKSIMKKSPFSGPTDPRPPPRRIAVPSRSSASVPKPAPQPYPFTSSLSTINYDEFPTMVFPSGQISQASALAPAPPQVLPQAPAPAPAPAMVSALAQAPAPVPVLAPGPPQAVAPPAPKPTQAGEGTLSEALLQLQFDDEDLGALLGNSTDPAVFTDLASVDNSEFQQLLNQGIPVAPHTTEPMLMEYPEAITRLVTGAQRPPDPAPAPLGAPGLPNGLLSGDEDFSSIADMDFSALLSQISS
Method in brief: (§2)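 PC-3 cells (5×10^6) treated 24 h at varied concentrations. Nuclear extract made by hypotonic lysis (HEPES/KOH pH 7.9) followed by high-salt extraction. Nuclear protein (20 µg) incubated overnight at 4 °C in wells carrying immobilized NF-κB DNA consensus element, then anti-p65 primary antibody 1 h and HRP secondary 1 h. Substrate 30 min, OD 450 nm, normalized to untreated control = 100%.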

[21] = molecular target: Transcription factor p65 (Homo sapiens) (UniProt Q04206); assay: Inhibition of NFkappaB p65 in nuclear extract of human PC3 cells assessed as reduction in binding to consensus DNA sequence at 1 uM after 24 hrs relative to control; assay type: cell-based; details: PC-3; method in brief: as §2
[22] = molecular target: Transcription factor p65 (Homo sapiens) (UniProt Q04206); assay: Inhibition of NFkappaB p65 in nuclear extract of human PC3 cells assessed as reduction in binding to DNA response element after 24 hrs; assay type: cell-based; details: PC-3; method in brief: as §2
[23] = molecular target: Transcription factor p65 (Homo sapiens) (UniProt Q04206); assay: Inhibition of NFkappaB p65 in nuclear extract of human PC3 cells assessed as reduction in binding to consensus DNA sequence at 10 uM after 24 hrs relative to control; assay type: cell-based; details: PC-3; method in brief: as §2

Row | IC50 [2] [µM] | IC50 [9] [µM] | IC50 [10] [µM] | IC50 [15] [µM] | IC50 [18] [µM] | Structure (SMILES) | IC50 [1] [µM] | Activity [3] [%] | Activity [4] [%] | Activity [5] [%] | Activity [6] [%] | Activity [7] [%] | Activity [8] [%] | Activity [11] [%] | Activity [12] [%] | Activity [13] [%] | Activity [14] [%] | Activity [16] [%] | Activity [17] [%] | Activity [19] | also measured
1 | 0.8 | 100 | 0.1 | 100 | 0.3 | CC1=C2[C@H]3OC(=O)C4(C[C@H](c5ccc(Br)cc5)N(c5ccccc5)O4)[C@@H]3CC[C@@]2(C)C=CC1=O (some centres not stated) | 100 | 33.8 | 0.8 | 42.8 | 1.6 | 1.3 | 4.2 | 4.9 | 4.4 | 53.2 | 34.7 | 55.3 | 55.8 | Dose-dependent effect | –
2 | 0.3 | 31 | 0.01 | 37 | 0.5 | CC1=C2[C@H]3OC(=O)C4(C[C@@H](c5ccc(Br)cc5)N(c5ccccc5)O4)[C@@H]3CC[C@@]2(C)C=CC1=O (some centres not stated) | 65 | 25.6 | 1.2 | 67.9 | 2 | 0.4 | 6.2 | 0.4 | 4.5 | 3.1 | 39.7 | 60.9 | 43.5 | Dose-dependent effect | inhibition [20]: 43%; inhibition [21]: 20%; inhibition [22]: Dose-dependent effect; inhibition [23]: 57%
